# HCV NS3 hel inh: HCV NS3 helicase inhibition | NS3 helicase DNA unwinding, Cy5 molecular beacon fluorescence | inhibition, % at 10.9 µM | hit rate 0.56% among 290,000;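 active = inhibition above the mean of all tested compounds plus 3 SD, set per campaign, cut at about 35% in these data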;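 note: 0% = DMSO wells and 100% = thioflavine S control wells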
#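 Material: hepatitis C virus NS3 helicase domain fragment enzyme; measured by: Cy5 fluorescence, 0 and 60 min reads; control set: DMSO and thioflavine S; incubation: 60 min unwinding reaction at 25 °C after ATP addition; read-out basis: % inhibition from 60/0 min fluorescence ratio, DMSO 0%, thioflavine S 100%; repeats: singlicate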
# ZTA counter: ZTA (EBV) inhibition in EBNA-1 counter-screen; P03206; ZTA-DNA binding, fluorescence polarization; inhibition, % at 11 µM; hit rate 0.15% among 320,000; AID 2234; in the data active = inhibition above about 33%
# Target sequence (P03206 whole entry, looked up): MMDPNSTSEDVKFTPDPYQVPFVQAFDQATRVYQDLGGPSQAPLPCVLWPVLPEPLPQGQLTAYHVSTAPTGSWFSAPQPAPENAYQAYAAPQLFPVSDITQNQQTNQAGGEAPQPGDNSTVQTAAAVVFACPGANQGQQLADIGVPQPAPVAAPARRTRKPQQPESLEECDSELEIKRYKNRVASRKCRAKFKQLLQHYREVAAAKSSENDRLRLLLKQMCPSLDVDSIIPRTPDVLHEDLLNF
# FID counter: displaces DNA intercalator in HCV helicase counter-screen; DNA fluorescent intercalator displacement, fluorescence; inhibition, % at 7.9 µM; hit rate 0.17% among 290,000; AID 1845; in the data active = inhibition above about 37%;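 note: 0% = vehicle and 100% = reference compound; higher means more ethidium bromide displaced from hairpin DNA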
# NR3A LBD binder: modulators (binders) of human NR3A ligand-binding domain; NR3A LBD differential scanning fluorimetry, Tm shift; 0% = protein alone, 100% = glycine-bound protein; Tm shift relative to glycine control, % at 25 µM; hit rate 2.5% among 340,000;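 active = melting temperature shift of at least 10% of the positive control shift, at one fixed dose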
# FGF22 binding: binders of recombinant human FGF22 by thermal shift; Q9HCT0; SYPRO orange fluorescence; percent of sucrose octasulfate shift, DMSO zero; activity (Tm shift, normalised), % at 9.99 µM; hit rate 1.5% among 340,000;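 active = mean Tm shift, scaled 0 neutral to 100 positive control, at about 1.3% or above, every replicate too, limit read from the data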
# Target sequence (Q9HCT0 whole entry, looked up): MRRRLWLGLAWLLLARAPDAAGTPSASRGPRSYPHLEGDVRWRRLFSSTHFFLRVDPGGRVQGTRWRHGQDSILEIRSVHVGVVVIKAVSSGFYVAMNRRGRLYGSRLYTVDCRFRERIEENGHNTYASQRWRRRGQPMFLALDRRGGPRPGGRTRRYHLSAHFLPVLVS
# EBNA-1 inh: blocks EBNA-1 binding to DNA | hit rate 0.34% among 300,000 | EBNA-1 DNA binding, fluorescence polarization | AID 1950 | inhibition, % at 14.8 µM; in the data active = inhibition above about 28%
# Starred values were filed as active, the others as inactive; x = no result shown. A selection: hits, their analogues and other compounds. The true share with any hit is near 3.6%.
SMILES,HCV NS3 hel inh,ZTA counter,FID counter,NR3A LBD binder,FGF22 binding,EBNA-1 inh
COCC(=O)N(C)C[C@@H]1Oc2ncc(C#Cc3ccccc3)cc2C(=O)N([C@@H](C)CO)C[C@H]1C,x,x,x,x,0,x
CN1C(C(=O)NCc2cccc(C(F)(F)F)c2)CC2Cn3c(nc4cc5ccccc5cc43)C21 (stereo unspecified),x,-13,x,0,0,-1
CCN1CCN(c2cc(C)c3cc(NC(=S)NCCCN4CCc5ccccc5C4)ccc3n2)CC1,-73,-13,32,-3,0,3
Cc1nonc1CN(C)C(=O)c1ccc(OC2CCN(Cc3ccccn3)CC2)cc1,-14,-10,4,-2,44*,1
COc1cccc(-c2cnc3c(c2)C(=O)N([C@H](C)CO)C[C@@H](C)[C@H](CN(C)Cc2ccc(C(=O)O)cc2)O3)c1,x,x,x,x,0,x
COCCOC(=O)c1c(NC(=O)CNCc2ccco2)sc(C(N)=O)c1C,3,1,-13,0,0,-3
COc1ccc2c(c1)Cc1sc(NC(=O)c3cccs3)nc1-2,2,-5,-6,25*,x,5
C[C@H](CO)N1C[C@H](C)[C@@H](CN(C)Cc2cncnc2)Oc2ncc(C#Cc3ccccn3)cc2C1=O,x,x,x,x,0,x
CC(=O)Cc1nsc(Nc2ccc(F)cc2)n1,8,-9,-6,-1,0,-1
CCOC(=O)Cc1csc(NC(=O)c2sc3nc4cc(C)ccc4cc3c2N)n1,24,3,-4,28*,0,5
COc1ccc(-c2[nH]ncc2-c2ccc3c(c2)OCCO3)c(O)c1,-2,9,-1,0,x,3
COCC(=O)N1[C@H](CO)[C@@H](c2ccccc2)C12CN(C(=O)Cc1ccccn1)C2,x,x,x,x,0,x
C[C@@H]1CN([C@H](C)CO)C(=O)Cc2cc(NC(=O)c3ccncc3)ccc2O[C@@H]1CN(C)C(=O)Nc1ccccc1,x,x,x,x,0,x
Cc1[nH]c2ccccc2c1C(=O)NS(=O)(=O)Nc1ccccc1,-4,-11,10,0,43*,-4
O=C(Nc1ccc(Cl)c(S(=O)(=O)N2CCOCC2)c1)c1n[nH]c(=O)c2ccccc12,x,8,x,0,0,x
COC(=O)c1ccc(OCC(O)CN2C(=O)c3ccccc3S2(=O)=O)cc1 (stereo unspecified),7,-11,-20,-5,43*,4
C[C@H]1CCCCO[C@H](CN(C)S(=O)(=O)c2ccc(F)cc2)[C@@H](C)CN([C@@H](C)CO)C(=O)c2cc(NC(=O)Cc3ccccc3)ccc2O1,x,x,x,x,0,x
Cc1ccc(-c2cc(-c3ccccc3C)[nH]n2)c(O)c1,-6,12,-8,4,x,6
CC12CCC(C(=O)NCc3ccc(Cl)cc3)(OC1=O)C2(C)C (stereo unspecified),8,-12,-9,11*,x,-2
CC(=O)NC1=NN(C(C)=O)C(C)(CC(=O)OC(C)(C)C)S1 (stereo unspecified),-5,-10,0,1,43*,-14
C[C@H](CO)N1C[C@H](C)[C@H](CN(C)Cc2ccc3c(c2)OCO3)Oc2ccc(NC(=O)Nc3ccc(C(F)(F)F)cc3)cc2CC1=O,x,x,x,x,0,x
CCC(CO)NCC#Cc1ccccc1 (stereo unspecified),-1,-1,-6,0,44*,2
O=S(=O)(N[C@H]1C[C@@H](NS(=O)(=O)OCC(Cl)(Cl)Cl)C2CCCCC21)OCC(Cl)(Cl)Cl (stereo partly specified),12,4,7,18*,0,8
O=C(N/N=C/c1cn(-c2ccccc2)nc1-c1cc2ccccc2o1)c1c[nH]c2ccccc12,-8,11,-1,20*,0,2
COc1ccc(-c2cn[nH]c2-c2ccc(OCc3ccc([N+](=O)[O-])cc3)cc2O)cc1,8,14,5,30*,0,-3
SMILES,HCV NS3 hel inh,ZTA counter,FID counter,NR3A LBD binder,FGF22 binding,EBNA-1 inh
Cc1ccc(C(=O)NC(=S)Nc2ccc(NC(=O)c3cccc(Cl)c3)cc2)cc1,0,-2,0,35*,0,11
COc1ccc(-n2c(=O)/c(=C\c3cccs3)s/c2=C(/C#N)C(=O)NCCN2CCOCC2)cc1,-4,-5,3,-1,43*,7
COCC(=O)N1[C@@H]2CN(C(=O)c3ccccc3)c3ccccc3[C@@H]2[C@@H]1CO,x,x,x,x,-1,x
O=c1c(O)c(-c2ccc(O)c(O)c2)oc2cc(O)ccc12,x,x,x,8,0,x
CN(C(=O)c1cccc(NC(=O)Cc2ccc(NC(=O)C3CCCN(C(=O)C4CC4)C3)cc2)c1)C1CCCC1 (stereo unspecified),x,x,x,1,43*,x
Cc1cc(S(=O)(=O)N(Cc2ccc3c(c2)OCO3)CC2CCCO2)ccc1-n1cnnn1 (stereo unspecified),-8,4,-21,21*,x,11
CC(NC(=O)COC(=O)c1ccc2c(c1)S(=O)(=O)N=C1CCCCCN12)C12CC3CC(CC(C3)C1)C2 (stereo unspecified),1,-3,3,18*,0,-6
CCc1ccc(CN(C)CC(=O)Nc2ccccc2[N+](=O)[O-])cc1,-2,-8,4,19*,x,2
COc1ccc(C#Cc2cnc3c(c2)C(=O)N([C@@H](C)CO)C[C@H](C)[C@@H](CN(C)C(=O)CN(C)C)O3)cc1,x,x,x,x,0,x
C/C(=N\NC(=O)c1ccc(C)cc1C)c1ccc2c(c1)Nc1ccccc1S2,-10,15,-2,12*,x,-5
CCC(=O)Nc1ccc2c(c1)OC[C@@H](C)N(Cc1cccnc1)C[C@H](C)[C@@H](OC)CN(C)C2=O,x,x,x,x,0,x
Nc1cccc(C(=O)OCC(=O)Nc2cccc3c2C(=O)c2ccccc2C3=O)c1,2,1,0,33*,x,-1
COc1ccc(C(=O)c2c(N)sc3c2CCN(C(=O)OC(C)(C)C)C3)cc1,26,4,-19,13*,0,-6
COc1ccc(S(=O)(=O)N[C@@H]2CC[C@H](CC(=O)O)O[C@H]2CO)cc1,x,x,x,x,0,x
CC1(Cc2ccc(C(F)(F)F)nc2)C(=O)Nc2cc(-c3ccccc3Cl)ccc21 (stereo unspecified),x,x,x,x,43*,x
S=C(NCc1ccccc1)Nc1ccc(Oc2ccccc2)cc1,-4,5,-11,12*,0,-2
CN(C)Cc1c(C(=O)N/N=C/c2ccc(-c3ccccc3)cc2)nnn1-c1nonc1N,2,3,-8,3,0,-11
CCOC(=O)C1CCCN(C(=O)/C=C/c2ccc(Cl)cc2)C1 (stereo unspecified),1,-4,-24,1,0,-2
O=[N+]([O-])c1cccc(N/N=C/c2cccc(O)c2O)c1,20,8,0,21*,1,-5
O=C(Cc1nnc(NC(=O)Nc2ccc(Cl)cc2)s1)NCc1ccccc1,-2,7,0,16*,0,9
Fc1ccc(Nc2ccnc(Nc3ccc(F)cc3)n2)cc1,-93,0,39*,55*,0,13
CC(=O)Nc1ccc(NC(=O)c2ccc(S(=O)(=O)N3CCCCCC3)cc2)cc1,x,x,x,x,0,x
O=C(Nc1csc([N+](=O)[O-])c1)Nc1c(Cl)cccc1Cl,-1,-7,3,-1,0,-3
COc1ccc(-c2oc(=O)c3cc(OC)c(OC)cc3c2C#CC2(O)CCCCC2)cc1,x,x,x,13*,0,x

# Screens as filed in PubChem.
